Measurements: ChEMBL document CHEMBL4689842, “EUbOPEN Chemogenomics Library wave 1” (2021)

System: Fibroblast
Assay: Multiplex assay against human fibroblast
Assay type: toxicity, cell-based
Summary of the method: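 Hoechst33342, BioTracker Green Microtubule Cytoskeleton Dye, MitoTracker Red and Annexin V Alexa Fluor 680 were added to live cells at seeding, and imaging on a CQ1 microscope at 37°C and 5% CO2 followed compound addition. Gating by CellPathfinder machine learning separated cells into Hoechst high-intensity objects or normal cells, then normal cells into healthy, pyknosed or fragmented nuclei, then pyknosed cells into mitotic or apoptotic. Per cents of healthy-nucleus cells are reported for the tubulin, mitochondrial-mass and membrane-permeability phenotypes.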

[1] = 12 h, 1 µM, compound concentration 1 uM, replicate 1
[2] = 12 h, 1 µM, compound concentration 1 uM, replicate 2
[3] = 12 h, 10 µM, compound concentration 10 uM, replicate 1
[4] = 12 h, 10 µM, compound concentration 10 uM, replicate 2
[5] = 24 h, 1 µM, compound concentration 1 uM, replicate 1
[6] = 24 h, 1 µM, compound concentration 1 uM, replicate 2
[7] = 24 h, 10 µM, compound concentration 10 uM, replicate 1
[8] = 24 h, 10 µM, compound concentration 10 uM, replicate 2

COc1ccc(S(=O)(=O)N(CCO)c2ccccc2CN(C)C/C=C/c2ccc(Cl)cc2)cc1.O=P(O)(O)O
Population Fragmented Nuclei (%) [1]: 35%
Population Healthy Nuclei (%) [1]: 51%
Population Hoechst High Intensity Objects (%) [1]: 16%
Population Membrane Permeable-Phenotype (%) [1]: 12%
Population Mitochondria Different-Phenotype (%) [1]: 29%
Population Mitotic Cells (%) [1]: 19%
Population Normal (%) [1]: 83%
Population Pyknosed Nuclei (%) [1]: 13%
Population Tubulin-Different-Phenotype (%) [1]: 86%
Total Cell Count [1]: 278
Population Apoptotic (%) [2]: 80%
Population Fragmented Nuclei (%) [2]: 56%
Population Healthy Nuclei (%) [2]: 33%
Population Hoechst High Intensity Objects (%) [2]: 33%
Population Membrane Permeable-Phenotype (%) [2]: 11%
Population Mitochondria Different-Phenotype (%) [2]: 88%
Population Mitotic Cells (%) [2]: 20%
Population Normal (%) [2]: 66%
Population Pyknosed Nuclei (%) [2]: 9%
Population Tubulin-Different-Phenotype (%) [2]: 94%
Total Cell Count [2]: 77
Population Apoptotic (%) [3]: 75%
Population Fragmented Nuclei (%) [3]: 32%
Population Healthy Nuclei (%) [3]: 55%
Population Hoechst High Intensity Objects (%) [3]: 10%
Population Membrane Permeable-Phenotype (%) [3]: 14%
Population Mitochondria Different-Phenotype (%) [3]: 5%
Population Mitotic Cells (%) [3]: 25%
Population Normal (%) [3]: 89%
Population Pyknosed Nuclei (%) [3]: 12%
Population Tubulin-Different-Phenotype (%) [3]: 19%
Total Cell Count [3]: 179
Population Apoptotic (%) [4]: 50%
Population Fragmented Nuclei (%) [4]: 61%
Population Healthy Nuclei (%) [4]: 34%
Population Hoechst High Intensity Objects (%) [4]: 44%
Population Membrane Permeable-Phenotype (%) [4]: 22%
Population Mitochondria Different-Phenotype (%) [4]: 22%
Population Mitotic Cells (%) [4]: 50%
Population Normal (%) [4]: 55%
Population Pyknosed Nuclei (%) [4]: 3%
Population Tubulin-Different-Phenotype (%) [4]: 55%
Total Cell Count [4]: 94
Population Apoptotic (%) [5]: 80%
Population Fragmented Nuclei (%) [5]: 34%
Population Healthy Nuclei (%) [5]: 55%
Population Hoechst High Intensity Objects (%) [5]: 23%
Population Membrane Permeable-Phenotype (%) [5]: 5%
Population Mitochondria Different-Phenotype (%) [5]: 79%
Population Mitotic Cells (%) [5]: 20%
Population Normal (%) [5]: 76%
Population Pyknosed Nuclei (%) [5]: 9%
Population Tubulin-Different-Phenotype (%) [5]: 90%
Total Cell Count [5]: 264
Population Apoptotic (%) [6]: 100%
Population Fragmented Nuclei (%) [6]: 48%
Population Healthy Nuclei (%) [6]: 38%
Population Hoechst High Intensity Objects (%) [6]: 37%
Population Membrane Permeable-Phenotype (%) [6]: 0%
Population Mitochondria Different-Phenotype (%) [6]: 100%
Population Mitotic Cells (%) [6]: 0%
Population Normal (%) [6]: 62%
Population Pyknosed Nuclei (%) [6]: 12%
Population Tubulin-Different-Phenotype (%) [6]: 88%
Total Cell Count [6]: 75
Population Apoptotic (%) [7]: 69%
Population Fragmented Nuclei (%) [7]: 33%
Population Healthy Nuclei (%) [7]: 52%
Population Hoechst High Intensity Objects (%) [7]: 14%
Population Membrane Permeable-Phenotype (%) [7]: 8%
Population Mitochondria Different-Phenotype (%) [7]: 3%
Population Mitotic Cells (%) [7]: 30%
Population Normal (%) [7]: 85%
Population Pyknosed Nuclei (%) [7]: 14%
Population Tubulin-Different-Phenotype (%) [7]: 14%
Total Cell Count [7]: 186
Population Apoptotic (%) [8]: 75%
Population Fragmented Nuclei (%) [8]: 71%
Population Healthy Nuclei (%) [8]: 20%
Population Hoechst High Intensity Objects (%) [8]: 44%
Population Membrane Permeable-Phenotype (%) [8]: 18%
Population Mitochondria Different-Phenotype (%) [8]: 18%
Population Mitotic Cells (%) [8]: 25%
Population Normal (%) [8]: 55%
Population Pyknosed Nuclei (%) [8]: 7%
Population Tubulin-Different-Phenotype (%) [8]: 36%
Total Cell Count [8]: 95
